Data published in ChEMBL document CHEMBL1255284, “Aspergillus section Fumigati: antifungal susceptibility patterns and sequence-based identification” (2008).
Values after ≈ are worked out from the molar mass of the structure shown.

Legend:
Aspergillus lentulus [1] = assay: Antimicrobial activity against Aspergillus lentulus isolate CNM-CM-3537 obtained from sputum of patient after 48 hrs by broth microdilution method; format: functional; settings: isolate CNM-CM-3537, 48 h
In short: (§1)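 CLSI M38-A broth microdilution with modifications: RPMI 1640 with L-glutamine, 2% glucose, buffered to pH 7 with 0.165 M MOPS. Inoculum of 1 × 10^5 to 5 × 10^5 CFU/ml from 3- to 5-day-old cultures. Incubated 35°C, 48 h, humid. Visual reading with a mirror. MIC is complete growth inhibition; echinocandin MEC is hyphal morphological alteration. Azoles 8 to 0.015 μg/ml; others 16 to 0.03 μg/ml.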

[2] = system: Neosartorya pseudofischeri; assay: Antimicrobial activity against Neosartorya pseudofischeri isolate CNM-CM-3769 obtained from sputum of patient after 48 hrs by broth microdilution method; format: functional; settings: Aspergillus thermomutatus
In short: (§2)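 CLSI M38-A broth microdilution with modifications: RPMI 1640 with L-glutamine, MOPS-buffered to pH 7, plus 2% glucose. Inoculum 1 × 10^5 to 5 × 10^5 CFU/ml from 3–5-day cultures. Incubated at 35°C for 48 h, humid. Read visually with a mirror. MIC = complete growth inhibition; echinocandin MEC = altered hyphal morphology. QC strain A. fumigatus ATCC 2004305.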

Neosartorya hiratsukae [3] = assay: Antimicrobial activity against Neosartorya hiratsukae isolate CNM-CM-3764 obtained from oropharyngeal exudate of patient after 48 hrs by broth microdilution method; format: functional; settings: Aspergillus hiratsukae, isolate CNM-CM-3764, 48 h; in short: as §1
Aspergillus lentulus [4] = assay: Antimicrobial activity against Aspergillus lentulus isolate CNM-CM-4415 obtained from sputum of patient after 48 hrs by broth microdilution method; format: functional; settings: isolate CNM-CM-4415, 48 h; in short: as §1
Aspergillus lentulus [5] = assay: Antimicrobial activity against Aspergillus lentulus isolate CNM-CM-4428 obtained from skin of patient after 48 hrs by broth microdilution method; format: functional; settings: isolate CNM-CM-4428, 48 h; in short: as §1
Aspergillus viridinutans [6] = assay: Antimicrobial activity against Aspergillus viridinutans isolate CNM-CM-3147 obtained from oropharyngeal exudate of patient after 48 hrs by broth microdilution method; format: functional; settings: isolate CNM-CM-3147, 48 h; in short: as §1
Aspergillus lentulus [7] = assay: Antimicrobial activity against Aspergillus lentulus isolate CNM-CM-3599 obtained from sputum of patient after 48 hrs by broth microdilution method; format: functional; settings: isolate CNM-CM-3599, 48 h; in short: as §1
[8] = system: Aspergillus fumisynnematus; assay: Antimicrobial activity against Aspergillus fumisynnematus isolate CNM-CM-4063 obtained from bronchoalveolar aspirate of patient after 48 hrs by broth microdilution method; format: functional; settings: isolate CNM-CM-4063, Lung; in short: as §1
Aspergillus lentulus [9] = assay: Antimicrobial activity against Aspergillus lentulus isolate CNM-CM-4387 obtained from sputum of patient after 48 hrs by broth microdilution method; format: functional; settings: isolate CNM-CM-4387, 48 h; in short: as §1
Aspergillus viridinutans [10] = assay: Antimicrobial activity against Aspergillus viridinutans isolate CNM-CM-4518 obtained from nail of patient after 48 hrs by broth microdilution method; format: functional; settings: isolate CNM-CM-4518, 48 h; in short: as §1
[11] = system: Aspergillus fumigatiaffinis; assay: Antimicrobial activity against Aspergillus fumigatiaffinis isolate CNM-CM-3227 obtained from bronchoalveolar lavage fluid of patient after 48 hrs by broth microdilution method; settings: isolate CNM-CM-3227, Lung
Aspergillus lentulus [12] = assay: Antimicrobial activity against Aspergillus lentulus isolate CNM-CM-3134 obtained from sputum of patient after 48 hrs by broth microdilution method; format: functional; settings: isolate CNM-CM-3134, 48 h; in short: as §1
Neosartorya hiratsukae [13] = assay: Antimicrobial activity against Neosartorya hiratsukae isolate CNM-CM-3740 obtained from oropharyngeal exudate of patient after 48 hrs by broth microdilution method; format: functional; settings: Aspergillus hiratsukae, isolate CNM-CM-3740, 48 h; in short: as §1
Aspergillus lentulus [14] = assay: Antimicrobial activity against Aspergillus lentulus isolate CNM-CM-4426 obtained from sputum of patient after 48 hrs by broth microdilution method; format: functional; settings: isolate CNM-CM-4426, 48 h; in short: as §1
Aspergillus lentulus [15] = assay: Antimicrobial activity against Aspergillus lentulus isolate CNM-CM-3538 obtained from sputum of patient after 48 hrs by broth microdilution method; format: functional; settings: isolate CNM-CM-3538, 48 h; in short: as §1
Aspergillus lentulus [16] = assay: Antimicrobial activity against Aspergillus lentulus isolate CNM-CM-1290 obtained from sputum of patient after 48 hrs by broth microdilution method; format: functional; settings: isolate CNM-CM-1290, 48 h; in short: as §1
Aspergillus lentulus [17] = assay: Antimicrobial activity against Aspergillus lentulus isolate CNM-CM-3364 obtained from bronchoalveolar lavage fluid of patient after 48 hrs by broth microdilution method; format: functional; settings: isolate CNM-CM-3364, Lung; in short: as §1
[18] = system: Neosartorya pseudofischeri; assay: Antimicrobial activity against Neosartorya pseudofischeri isolate CNM-CM-2270 obtained from sputum of patient after 48 hrs by broth microdilution method; format: functional; settings: Aspergillus thermomutatus, isolate CNM-CM-2270, 48 h; in short: as §2
Neosartorya hiratsukae [19] = assay: Antimicrobial activity against Neosartorya hiratsukae isolate CNM-CM-3305 obtained from skin of patient after 48 hrs by broth microdilution method; format: functional; settings: Aspergillus hiratsukae, isolate CNM-CM-3305, 48 h; in short: as §1
[20] = system: Neosartorya pseudofischeri; assay: Antimicrobial activity against Neosartorya pseudofischeri isolate CNM-CM-3914 obtained from nail of patient after 48 hrs by broth microdilution method; format: functional; settings: Aspergillus thermomutatus, isolate CNM-CM-3914, 48 h; in short: as §2
Aspergillus lentulus [21] = assay: Antimicrobial activity against Aspergillus lentulus isolate CNM-CM-3583 obtained from sputum of patient after 48 hrs by broth microdilution method; format: functional; settings: isolate CNM-CM-3583, 48 h; in short: as §1
Neosartorya hiratsukae [22] = assay: Antimicrobial activity against Neosartorya hiratsukae isolate CNM-CM-3303 obtained from skin of patient after 48 hrs by broth microdilution method; format: functional; settings: Aspergillus hiratsukae, isolate CNM-CM-3303, 48 h; in short: as §1
Neosartorya hiratsukae [23] = assay: Antimicrobial activity against Neosartorya hiratsukae isolate CNM-CM-4328 obtained from cornea of patient after 48 hrs by broth microdilution method; format: functional; settings: Aspergillus hiratsukae, isolate CNM-CM-4328, Cornea; in short: as §1
Aspergillus lentulus [24] = assay: Antimicrobial activity against Aspergillus lentulus isolate CNM-CM-4420 obtained from nail of patient after 48 hrs by broth microdilution method; format: functional; settings: isolate CNM-CM-4420, 48 h; in short: as §1
Aspergillus fumigatus = assay: Antimicrobial activity against Aspergillus fumigatus ATCC 2004305 after 48 hrs by broth microdilution method; format: functional; settings: ATCC 2004305, 48 h
Aspergillus lentulus [25] = assay: Antimicrobial activity against Aspergillus lentulus isolate CNM-CM-4370 obtained from sputum of patient after 48 hrs by broth microdilution method; format: functional; settings: isolate CNM-CM-4370, 48 h; in short: as §1
Aspergillus lentulus [26] = assay: Antimicrobial activity against Aspergillus lentulus isolate CNM-CM-4330 obtained from sputum of patient after 48 hrs by broth microdilution method; format: functional; settings: isolate CNM-CM-4330, 48 h; in short: as §1
[27] = system: Aspergillus fumigatiaffinis; assay: Antimicrobial activity against Aspergillus fumigatiaffinis isolate CNM-CM-2280 obtained from sputum of patient after 48 hrs by broth microdilution method; settings: isolate CNM-CM-2280, 48 h
[28] = system: Neosartorya pseudofischeri; assay: Antimicrobial activity against Neosartorya pseudofischeri isolate CNM-CM-4060 obtained from sputum of patient after 48 hrs by broth microdilution method; format: functional; settings: Aspergillus thermomutatus; in short: as §2

## CN(C/C=C/C#CC(C)(C)C)Cc1cccc2ccccc12 [TERBINAFINE]
Aspergillus lentulus [1]
  MIC: 1 µg/mL (≈ 3.43 µM)
[2]
  MIC: 1.33 µg/mL (≈ 4.56 µM)
Neosartorya hiratsukae [3]
  MIC: 0.25 µg/mL (≈ 0.858 µM)
Aspergillus lentulus [4]
  MIC: 0.5 µg/mL (≈ 1.72 µM)
Aspergillus lentulus [5]
  MIC: 0.66 µg/mL (≈ 2.26 µM)
Aspergillus viridinutans [6]
  MIC: 1.2 µg/mL (≈ 4.12 µM)
Aspergillus lentulus [7]
  MIC: 1 µg/mL (≈ 3.43 µM)
[8]
  MIC: 1.66 µg/mL (≈ 5.7 µM)
Aspergillus lentulus [9]
  MIC: 0.5 µg/mL (≈ 1.72 µM)
Aspergillus viridinutans [10]
  MIC: 0.75 µg/mL (≈ 2.57 µM)
[11]
  MIC: 1.4 µg/mL (≈ 4.8 µM)
Aspergillus lentulus [12]
  MIC: 1.75 µg/mL (≈ 6 µM)
Neosartorya hiratsukae [13]
  MIC: 0.2 µg/mL (≈ 0.686 µM)
Aspergillus lentulus [14]
  MIC: 0.83 µg/mL (≈ 2.85 µM)
Aspergillus lentulus [15]
  MIC: 1 µg/mL (≈ 3.43 µM)
Aspergillus lentulus [16]
  MIC: 1.33 µg/mL (≈ 4.56 µM)
Aspergillus lentulus [17]
  MIC: 0.5 µg/mL (≈ 1.72 µM)
[18]
  MIC: 1 µg/mL (≈ 3.43 µM)
Neosartorya hiratsukae [19]
  MIC: 0.06 µg/mL (≈ 0.206 µM)
[20]
  MIC: 0.5 µg/mL (≈ 1.72 µM)
Aspergillus lentulus [21]
  MIC: 1.25 µg/mL (≈ 4.29 µM)
Neosartorya hiratsukae [22]
  MIC: 0.09 µg/mL (≈ 0.309 µM)
Neosartorya hiratsukae [23]
  MIC: 0.09 µg/mL (≈ 0.309 µM)
Aspergillus lentulus [24]
  MIC: 1 µg/mL (≈ 3.43 µM)
Aspergillus fumigatus
  MIC: 2 µg/mL (≈ 6.86 µM)
Aspergillus lentulus [25]
  MIC: 0.5 µg/mL (≈ 1.72 µM)
Aspergillus lentulus [26]
  MIC: 0.5 µg/mL (≈ 1.72 µM)
[27]
  MIC: 1.66 µg/mL (≈ 5.7 µM)
[28]
  MIC: 0.5 µg/mL (≈ 1.72 µM)

## C[C@@H](c1ncncc1F)[C@](O)(Cn1cncn1)c1ccc(F)cc1F [VORICONAZOLE]
Aspergillus lentulus [1]
  MIC: 3.5 µg/mL (≈ 10 µM)
[2]
  MIC: 3.33 µg/mL (≈ 9.53 µM)
Neosartorya hiratsukae [3]
  MIC: 1.66 µg/mL (≈ 4.75 µM)
Aspergillus lentulus [4]
  MIC: 5.33 µg/mL (≈ 15.3 µM)
Aspergillus lentulus [5]
  MIC: 5 µg/mL (≈ 14.3 µM)
Aspergillus viridinutans [6]
  MIC: 4 µg/mL (≈ 11.5 µM)
Aspergillus lentulus [7]
  MIC: 4 µg/mL (≈ 11.5 µM)
[8]
  MIC: 0.83 µg/mL (≈ 2.38 µM)
Aspergillus lentulus [9]
  MIC: 4 µg/mL (≈ 11.5 µM)
Aspergillus viridinutans [10]
  MIC: 4 µg/mL (≈ 11.5 µM)
[11]
  MIC: 5.6 µg/mL (≈ 16 µM)
Aspergillus lentulus [12]
  MIC: 6 µg/mL (≈ 17.2 µM)
Neosartorya hiratsukae [13]
  MIC: 1 µg/mL (≈ 2.86 µM)
Aspergillus lentulus [14]
  MIC: 5.33 µg/mL (≈ 15.3 µM)
Aspergillus lentulus [15]
  MIC: 7.5 µg/mL (≈ 21.5 µM)
Aspergillus lentulus [16]
  MIC: 4.5 µg/mL (≈ 12.9 µM)
Aspergillus lentulus [17]
  MIC: 5.6 µg/mL (≈ 16 µM)
[18]
  MIC: 3 µg/mL (≈ 8.59 µM)
Neosartorya hiratsukae [19]
  MIC: 0.375 µg/mL (≈ 1.07 µM)
[20]
  MIC: 6.66 µg/mL (≈ 19.1 µM)
Aspergillus lentulus [21]
  MIC: 3.5 µg/mL (≈ 10 µM)
Neosartorya hiratsukae [22]
  MIC: 0.5 µg/mL (≈ 1.43 µM)
Neosartorya hiratsukae [23]
  MIC: 1.25 µg/mL (≈ 3.58 µM)
Aspergillus lentulus [24]
  MIC: 5.33 µg/mL (≈ 15.3 µM)
Aspergillus fumigatus
  MIC: 0.25 µg/mL (≈ 0.716 µM)
Aspergillus lentulus [25]
  MIC: 5.33 µg/mL (≈ 15.3 µM)
Aspergillus lentulus [26]
  MIC: 3 µg/mL (≈ 8.59 µM)
[27]
  MIC: 6.66 µg/mL (≈ 19.1 µM)
[28]
  MIC: 3.33 µg/mL (≈ 9.53 µM)
